From ChEMBL document CHEMBL1255350, “Plasma and cerebrospinal fluid pharmacokinetics of moxifloxacin in a patient with tuberculous meningitis” (Antimicrob Agents Chemother, 2008) come the findings set out here.

Each structure is given as a SMILES string. In brackets after ≈: the same amount, converted by molar mass.

The subject of data set [1] is Homo sapiens. Nature of the data set: Cardiotoxicity in patient with intracerebral and leptomeningeal tuberculosis assessed as QT prolongation at 400 […], po […]. The data set is classed as toxicity, organism-based. The note with it: in vivo. The arrangement: route oral.
The subject of data set [2] is Homo sapiens. The data set is described as follows: Cardiotoxicity in patient with intracerebral and leptomeningeal tuberculosis assessed as QT prolongation at 800 […], po […]. The data set is classed as toxicity, organism-based. Further details: route oral. The note with it: in vivo.
For data set [3], the system named is Homo sapiens. The data set is described as follows: Hepatotoxicity in patient with intracerebral and leptomeningeal tuberculosis at 400 […], po QD measured on day 3. The note with it: in vivo. The data set is classed as toxicity, organism-based. The arrangement: route oral.
Data set [4] relates to Homo sapiens. The data set is described as follows: Hepatotoxicity in patient with intracerebral and leptomeningeal tuberculosis at 800 […], po QD measured on day 3. It is filed as toxicity, organism-based. The arrangement: route oral. The note with it: in vivo. The method in brief: (§1)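 Safety was monitored during oral once-daily treatment at 400 and then 800 mg. QTc was tracked by ECG, and blood samples were taken for renal and liver function tests.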

Data set [5] concerns Homo sapiens. Nature of the data set: Renal toxicity in patient with intracerebral and leptomeningeal tuberculosis at 400 […], po QD measured on day 3. It is filed as organism-based. Further details: route oral. The conditions noted are these: in vivo. In a few lines:
as §1

The test system of data set [6] is Homo sapiens. The data set is described as follows: Renal toxicity in patient with intracerebral and leptomeningeal tuberculosis at 800 […], po QD measured on day 3. It is filed as organism-based. The arrangement: route oral. The note with it: in vivo.
In data set [7] the test system is Mycobacterium tuberculosis. The data set is described as follows: Antimicrobial activity against Mycobacterium tuberculosis. The data set is classed as functional. In a few lines:
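MIC for the patient's isolate was determined by the Middlebrook 7H10 agar dilution method. It was used to calculate AUC0-24/MIC ratios.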

The nature of data set [8]: AUC (0 to 24 hrs) in plasma of patient with intracerebral and leptomeningeal tuberculosis at 400 […], po QD measured on day 3. The note with it: human. The data set is classed as ADME, organism-based. Further details: time < 24 hr, route oral. In a few lines: (§2)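 Single patient with intracerebral and leptomeningeal TB without active meningitis. Oral dosing once daily at 400 mg, then 800 mg, each sampled at steady state on day 3. Blood and CSF were drawn through a peripheral intravenous catheter and an external lumbar drain into heparin tubes. Sampling was predose and at 2, 4, 8, 12 and 24 h. Plasma was spun 1,500 × g for 10 min at room temperature and stored at −20°C.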

Data set [9] can be described thus: AUC (0 to 24 hrs) in plasma of patient with intracerebral and leptomeningeal tuberculosis at 800 […], po QD measured on day 3. The data set is classed as ADME, organism-based. The note with it: human. Further details: time < 24 hr, route oral.
The nature of data set [10]: AUC (0 to 24 hrs) in CSF of patient with intracerebral and leptomeningeal tuberculosis at 400 […], po QD measured on day 3. The data set is classed as ADME, organism-based, Cerebrospinal fluid. Further details: time < 24 hr, dose 400 mg/kg, route oral. The note with it: human.
Data set [11] is described as follows: AUC (0 to 24 hrs) in CSF of patient with intracerebral and leptomeningeal tuberculosis at 800 […], po QD measured on day 3. It is filed as ADME, organism-based, Cerebrospinal fluid. The note with it: human. Further details: time < 24 hr, route oral. In a few lines:
(§3)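 Single patient on steady-state oral moxifloxacin, 400 or 800 mg once daily, sampled on day 3 of each dose. CSF was taken from an external lumbar drain and blood from a peripheral IV catheter into heparin tubes, predose and at 2, 4, 8, 12 and 24 h. Plasma was separated at 1,500 × g for 10 min at room temperature and stored at −20°C.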

A short description of data set [12]: fAUC (0 to 24 hrs) in plasma of patient with intracerebral and leptomeningeal tuberculosis at 400 […], po QD measured on day 3. The data set is classed as ADME, organism-based. The arrangement: route oral. The note with it: human, in vivo.
Data set [13] can be described thus: fAUC (0 to 24 hrs) in plasma of patient with intracerebral and leptomeningeal tuberculosis at 800 […], po QD measured on day 3. The data set is classed as ADME, organism-based. The note with it: human, in vivo. The arrangement: route oral.
The nature of data set [14]: fAUC (0 to 24 hrs) in CSF of patient with intracerebral and leptomeningeal tuberculosis at 400 […], po QD measured on day 3. It is filed as ADME, organism-based, Cerebrospinal fluid. The conditions noted are these: human, in vivo. Further details: route oral. In a few lines: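 Same patient and sampling: oral 400 or 800 mg once daily at steady state, day 3 of each dose, predose to 24 h, with CSF from a lumbar drain and heparinized blood from an IV catheter. Free AUC0-24 was calculated assuming 40% protein binding.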

Data set [15] is described as follows: fAUC (0 to 24 hrs) in CSF of patient with intracerebral and leptomeningeal tuberculosis at 800 […], po QD measured on day 3. It is filed as ADME, organism-based, Cerebrospinal fluid. The arrangement: dose 800 mg/kg, route oral. The note with it: human, in vivo.
Data set [16] can be described thus: Cmax in plasma of patient with intracerebral and leptomeningeal tuberculosis at 400 […], po QD measured on day 3. The data set is classed as ADME, organism-based. Further details: route oral. The conditions noted are these: human.
The nature of data set [17]: Cmax in plasma of patient with intracerebral and leptomeningeal tuberculosis at 800 […], po QD measured on day 3. It is filed as ADME, organism-based. Further details: route oral. The conditions noted are these: human. In a few lines: as §2
The nature of data set [18]: Cmax in CSF of patient with intracerebral and leptomeningeal tuberculosis at 400 […], po QD measured on day 3. The data set is classed as ADME, organism-based, Cerebrospinal fluid. Further details: route oral. The conditions noted are these: human.
The nature of data set [19]: Cmax in CSF of patient with intracerebral and leptomeningeal tuberculosis at 800 […], po QD measured on day 3. The data set is classed as ADME, organism-based, Cerebrospinal fluid. Further details: route oral. The conditions noted are these: human. The method in brief:
as §3

The nature of data set [20]: Tmax in plasma of patient with intracerebral and leptomeningeal tuberculosis at 400 […], po QD measured on day 3. It is filed as ADME, organism-based. The arrangement: route oral. The conditions noted are these: human.
A short description of data set [21]: Tmax in plasma of patient with intracerebral and leptomeningeal tuberculosis at 800 […], po QD measured on day 3. The data set is classed as ADME, organism-based. Further details: route oral. The conditions noted are these: human.
The nature of data set [22]: Tmax in CSF of patient with intracerebral and leptomeningeal tuberculosis at 400 […], po QD measured on day 3. It is filed as ADME, organism-based, Cerebrospinal fluid. The arrangement: route oral. The conditions noted are these: human.
Data set [23] in a line: Tmax in CSF of patient with intracerebral and leptomeningeal tuberculosis at 800 […], po QD measured on day 3. The data set is classed as ADME, organism-based, Cerebrospinal fluid. The arrangement: route oral. The note with it: human.

Turning to `COc1c(N2C[C@@H]3CCCN[C@@H]3C2)c(F)cc2c(=O)c(C(=O)O)cn(C3CC3)c12` [MOXIFLOXACIN], the Activity result in the data set on Homo sapiens [1], in the data set on Homo sapiens [2], in the data set on Homo sapiens [3], with Homo sapiens [4], in the data set with Homo sapiens [5] and in the data set with Homo sapiens [6] was “Non-toxic” each time. Besides, in [7], the lowest concentration to inhibit growth (MIC) was 0.15 µg/mL (≈ 0.374 µM). Moreover, the AUC at 24 h in [8] amounted to 8900 ng·h/mL; in data set [9] it was 19400 ng·h/mL; in [10], 8400 ng·h/mL; in [11] it was 14300 ng·h/mL. The fAUC was 5300 ng·h/mL in [12], 11600 ng·h/mL in data set [13], 8400 ng·h/mL in data set [14] and 14300 ng·h/mL in [15]. For the same compound, the Cmax in data set [16] came to 1060 ng/mL; in [17] it was 2450 ng/mL; in data set [18], 616 ng/mL; in data set [19] it was 1420 ng/mL. Further, the Tmax in data set [20] worked out at 2 h; in data set [21], 2 h; in data set [22], 4 h; in data set [23], 4 h.
